The values that follow come from ChEMBL document CHEMBL2390927, “Design, synthesis and antimicrobial evaluation of novel benzimidazole type of Fluconazole analogues and their synergistic effects with Chloromycin, Norfloxacin and Fluconazole” (2013).

≈ marks a conversion by molar mass, not a printed value.

One may read the MIC as the lowest concentration that inhibits growth of the organism. A low value points to a more susceptible organism.

Assay [1] concerns Candida. Description: Antifungal activity against Candida mycoderma after 24 hrs by two-fold serial dilution method. Type of assay: functional. Summed up:
(§1)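 Spore suspension in sterile distilled water from one-day-old cultures on Sabouraud agar, final 1–5 × 10³ spore mL⁻¹. Compound stocks diluted in sterile RPMI 1640 as two-fold serial dilutions in microdilution plates. MIC is the lowest concentration completely inhibiting growth. Growth monitored visually and spectrophotometrically, in triplicate.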

Assay [2] concerns Candida albicans. Description: Antifungal activity against Candida albicans ATCC 76615 after 24 hrs by two-fold serial dilution method. Type of assay: functional. As to conditions: ATCC 76615, 24 h. Summed up: as §1
The test system of assay [3] is Salmonella typhi. In words: Antibacterial activity against Bacillus typhi after 24 hrs by two-fold serial dilution method. Type of assay: functional, Salmonella enterica subsp. enterica serovar Typhi. The settings on record: Salmonella enterica. Summed up:
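Two-fold serial dilution in 96-well plates following NCCLS; compounds dissolved in DMSO as stocks, then diluted in Mueller-Hinton broth; bacterial suspension adjusted with sterile saline to 1 × 10⁵ CFU; MIC taken as lowest concentration completely inhibiting growth, monitored visually and spectrophotometrically; DMSO-plus-inoculum well as solvent control; triplicate.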

In assay [4] the test system is Pseudomonas aeruginosa. In words: Antibacterial activity against Pseudomonas aeruginosa ATCC 27853 after 24 hrs by two-fold serial dilution method. The settings on record: ATCC 27853, 24 h. Type of assay: functional. The gist of the method:
(§2)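 MIC taken as the lowest concentration giving complete growth inhibition, by standard two-fold serial dilution in 96-well plates following NCCLS. Stocks in DMSO, diluted in Mueller–Hinton broth. Inoculum adjusted with sterile saline to 1 × 10⁵ CFU. DMSO with inoculum and no drug served as solvent control. Growth read visually and spectrophotometrically, in triplicate.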

Assay [5] deals with Escherichia coli. In words: Antibacterial activity against Escherichia coli JM109 after 24 hrs by two-fold serial dilution method. As to conditions: JM109, 24 h. Type of assay: functional.
The subject of assay [6] is Bacillus. In words: Antibacterial activity against Bacillus proteus ATCC 13315 after 24 hrs by two-fold serial dilution method. The class given is functional. The settings on record: ATCC 13315, 24 h. The gist of the method: as §2
The subject of assay [7] is Micrococcus luteus. In words: Antibacterial activity against Micrococcus luteus ATCC 4698 after 24 hrs by two-fold serial dilution method. The settings on record: ATCC 4698, 24 h. Type of assay: functional. Summed up:
as §2

Assay [8] relates to Bacillus subtilis. Description: Antibacterial activity against Bacillus subtilis ATCC 21216 after 24 hrs by two-fold serial dilution method. As to conditions: ATCC 21216, 24 h. The class given is functional. Summed up:
as §2

Assay [9] relates to Staphylococcus aureus. Description: Antibacterial activity against methicillin-resistant Staphylococcus aureus N315 after 24 hrs by two-fold serial dilution method. Type of assay: functional. As to conditions: N315, 24 h.
The test system of assay [10] is Staphylococcus aureus. In words: Antibacterial activity against Staphylococcus aureus ATCC 6538 after 24 hrs by two-fold serial dilution method. The class given is functional. The settings on record: ATCC 6538, 24 h.
The test system of assay [11] is Aspergillus flavus. In words: Antifungal activity against Aspergillus flavus after 24 hrs by two-fold serial dilution method. Type of assay: functional. Summed up:
as §1

Assay [12] relates to Cyberlindnera jadinii. Description: Antifungal activity against Candida utilis after 24 hrs by two-fold serial dilution method. The class given is functional. The settings on record: Williopsis jadinii. Summed up: as §1
For assay [13], the system named is Saccharomyces cerevisiae. Description: Antifungal activity against Saccharomyces cerevisiae after 24 hrs by two-fold serial dilution method. Type of assay: functional. The gist of the method:
as §1

Take `Fc1ccc(NCc2nc3ccccc3[nH]2)cc1`: the MIC amounted to 32 µg/mL (≈ 133 µM) in assay [1]; 64 µg/mL (≈ 265 µM) in [2]; 128 µg/mL (≈ 531 µM) in [3]; 64 µg/mL (≈ 265 µM) in assay [4]; 64 µg/mL (≈ 265 µM) in assay [5]; 32 µg/mL (≈ 133 µM) in [6]. In addition, the MIC is 64 µg/mL (≈ 265 µM) in assay [7]; 32 µg/mL (≈ 133 µM) in assay [8]; 64 µg/mL (≈ 265 µM) in [9]; 32 µg/mL (≈ 133 µM) in [10]; 32 µg/mL (≈ 133 µM) in [11]; 32 µg/mL (≈ 133 µM) in [12]. Also, the MIC in assay [13] is 64 µg/mL (≈ 265 µM).
On to `Clc1ccc(NCc2nc3ccccc3[nH]2)cc1`, for which the MIC was found to be 64 µg/mL (≈ 248 µM) in assay [1]; 64 µg/mL (≈ 248 µM) in assay [2]; 128 µg/mL (≈ 497 µM) in assay [3]; 128 µg/mL (≈ 497 µM) in assay [4]; 32 µg/mL (≈ 124 µM) in assay [5]; 64 µg/mL (≈ 248 µM) in assay [6]. Besides, the MIC came to 32 µg/mL (≈ 124 µM) in assay [7]; 64 µg/mL (≈ 248 µM) in [8]; 32 µg/mL (≈ 124 µM) in [9]; 64 µg/mL (≈ 248 µM) in assay [10]; 64 µg/mL (≈ 248 µM) in [11]; 32 µg/mL (≈ 124 µM) in assay [12]. This molecule also showed an MIC in assay [13] of 64 µg/mL (≈ 248 µM).
In the case of `Ic1ccc(NCc2nc3ccccc3[nH]2)cc1`, the MIC is 128 µg/mL (≈ 367 µM) in [1]; 64 µg/mL (≈ 183 µM) in [2]; 64 µg/mL (≈ 183 µM) in assay [3]; 128 µg/mL (≈ 367 µM) in assay [4]; 64 µg/mL (≈ 183 µM) in [5]; 64 µg/mL (≈ 183 µM) in assay [6]. The MIC in assay [7] was 128 µg/mL (≈ 367 µM); in assay [8], 64 µg/mL (≈ 183 µM); in assay [9], 128 µg/mL (≈ 367 µM); in assay [10], 64 µg/mL (≈ 183 µM); in [11], 128 µg/mL (≈ 367 µM); in [12], 64 µg/mL (≈ 183 µM). Besides, the MIC in assay [13] was found to be 64 µg/mL (≈ 183 µM).
`Cc1ccc(NCc2nc3ccccc3[nH]2)cc1`: the MIC is 256 µg/mL (≈ 1080 µM) in assay [1]; 32 µg/mL (≈ 135 µM) in assay [2]; 64 µg/mL (≈ 270 µM) in assay [3]; 64 µg/mL (≈ 270 µM) in assay [4]; 64 µg/mL (≈ 270 µM) in [5]; 16 µg/mL (≈ 67.4 µM) in assay [6]. Besides, the MIC was determined as 512 µg/mL (≈ 2160 µM) in [7]; 64 µg/mL (≈ 270 µM) in assay [8]; 128 µg/mL (≈ 539 µM) in [9]; 32 µg/mL (≈ 135 µM) in [10]; 128 µg/mL (≈ 539 µM) in assay [11]; 32 µg/mL (≈ 135 µM) in [12]. The MIC in assay [13] was 64 µg/mL (≈ 270 µM).
For the molecule `Fc1ccc(NCc2nc3ccccc3[nH]2)c(F)c1`, the MIC in assay [1] turned out to be 32 µg/mL (≈ 123 µM); in assay [2], 64 µg/mL (≈ 247 µM); in assay [3], 32 µg/mL (≈ 123 µM); in assay [4], 64 µg/mL (≈ 247 µM); in assay [5], 16 µg/mL (≈ 61.7 µM); in assay [6], 16 µg/mL (≈ 61.7 µM). Also, the MIC came to 64 µg/mL (≈ 247 µM) in assay [7]; 32 µg/mL (≈ 123 µM) in assay [8]; 64 µg/mL (≈ 247 µM) in [9]; 16 µg/mL (≈ 61.7 µM) in assay [10]; 64 µg/mL (≈ 247 µM) in [11]; 32 µg/mL (≈ 123 µM) in assay [12]. This molecule also displayed an MIC in assay [13] of 32 µg/mL (≈ 123 µM).
For the molecule `Clc1ccc(NCc2nc3ccccc3[nH]2)c(Cl)c1`, the MIC in assay [1] was 32 µg/mL (≈ 110 µM); in [2], 32 µg/mL (≈ 110 µM); in assay [3], 128 µg/mL (≈ 438 µM); in [4] it was 64 µg/mL (≈ 219 µM); in assay [5], 32 µg/mL (≈ 110 µM); in [6], 64 µg/mL (≈ 219 µM). Further, the MIC worked out at 64 µg/mL (≈ 219 µM) in assay [7]; 32 µg/mL (≈ 110 µM) in assay [8]; 64 µg/mL (≈ 219 µM) in assay [9]; 64 µg/mL (≈ 219 µM) in [10]; 64 µg/mL (≈ 219 µM) in assay [11]; 32 µg/mL (≈ 110 µM) in assay [12]. Further, inhibition of growth in [13] (MIC) required 64 µg/mL (≈ 219 µM).
On to `CCCN(Cc1nc2ccccc2[nH]1)c1ccc(C)cc1`, for which the MIC in assay [1] came out at 128 µg/mL (≈ 458 µM); in assay [2], 128 µg/mL (≈ 458 µM); in [3], 128 µg/mL (≈ 458 µM); in assay [4], 256 µg/mL (≈ 916 µM); in assay [5], 128 µg/mL (≈ 458 µM); in [6], 128 µg/mL (≈ 458 µM). The MIC in assay [7] worked out at 128 µg/mL (≈ 458 µM); in assay [8] it was 64 µg/mL (≈ 229 µM); in assay [9], 256 µg/mL (≈ 916 µM); in assay [10], 128 µg/mL (≈ 458 µM); in assay [11] it was 128 µg/mL (≈ 458 µM); in [12], 64 µg/mL (≈ 229 µM). This molecule also registered an MIC in assay [13] of 128 µg/mL (≈ 458 µM).
Take `CCCCCCN(Cc1nc2ccccc2[nH]1)c1ccc(C)cc1`: the MIC in assay [1] was 128 µg/mL (≈ 398 µM); in assay [2] it was 64 µg/mL (≈ 199 µM); in [3], 64 µg/mL (≈ 199 µM); in [4] it was 64 µg/mL (≈ 199 µM); in assay [5], 256 µg/mL (≈ 796 µM); in [6], 256 µg/mL (≈ 796 µM). Besides, the MIC turned out to be 64 µg/mL (≈ 199 µM) in assay [7]; 128 µg/mL (≈ 398 µM) in assay [8]; 128 µg/mL (≈ 398 µM) in assay [9]; 128 µg/mL (≈ 398 µM) in assay [10]; 64 µg/mL (≈ 199 µM) in assay [11]; 128 µg/mL (≈ 398 µM) in assay [12]. Moreover, the MIC in [13] amounted to 64 µg/mL (≈ 199 µM).
